D1 allo mod: D1 CRE-luciferase signal change, two-sided – cell-based, HEK293 D1, dopamine EC30, D1 allosteric modulator project, primary screen. AID 641, 2007. D(1A) dopamine receptor (Homo sapiens), P21728. actives 5.9% (n = 58,000). B-score at 10 µM. dopamine EC30 potentiation; actives deviate in either direction;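 active = luminescence count or its row- and column-corrected plate score outside the 99.7% band of the plate's sample wells, on either side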
M1 antag: antagonists of rat M1 muscarinic receptor. Muscarinic acetylcholine receptor M1 (Rattus norvegicus), P08482. CHO-M1 cells, Fluo-4 calcium, ACh EC80 antagonist mode; stronger effect = lower value. B-score at 10 µM. actives 3.4% (n = 64,000);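 active = calcium fluorescence response, raw or row-and-column corrected B-score, differing from the plate sample mean either way at a set confidence level, mostly lower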
BAP1 block: inhibitors of BAP1 deubiquitinase, primary screen, biochemical, Ub-AMC fluorescence, kinetic; recombinant BAP1, Ub-AMC hydrolysis fluorescence kinetic; stronger effect = lower value; calls only at 20 µM; actives 0.48% (n = 72,000);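 active = activity remaining at or below 50% of control, provided the compound also passes the data quality filters; inactive = the rest, including low values that fail the filters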
Target sequence (Q92560 whole entry, looked up): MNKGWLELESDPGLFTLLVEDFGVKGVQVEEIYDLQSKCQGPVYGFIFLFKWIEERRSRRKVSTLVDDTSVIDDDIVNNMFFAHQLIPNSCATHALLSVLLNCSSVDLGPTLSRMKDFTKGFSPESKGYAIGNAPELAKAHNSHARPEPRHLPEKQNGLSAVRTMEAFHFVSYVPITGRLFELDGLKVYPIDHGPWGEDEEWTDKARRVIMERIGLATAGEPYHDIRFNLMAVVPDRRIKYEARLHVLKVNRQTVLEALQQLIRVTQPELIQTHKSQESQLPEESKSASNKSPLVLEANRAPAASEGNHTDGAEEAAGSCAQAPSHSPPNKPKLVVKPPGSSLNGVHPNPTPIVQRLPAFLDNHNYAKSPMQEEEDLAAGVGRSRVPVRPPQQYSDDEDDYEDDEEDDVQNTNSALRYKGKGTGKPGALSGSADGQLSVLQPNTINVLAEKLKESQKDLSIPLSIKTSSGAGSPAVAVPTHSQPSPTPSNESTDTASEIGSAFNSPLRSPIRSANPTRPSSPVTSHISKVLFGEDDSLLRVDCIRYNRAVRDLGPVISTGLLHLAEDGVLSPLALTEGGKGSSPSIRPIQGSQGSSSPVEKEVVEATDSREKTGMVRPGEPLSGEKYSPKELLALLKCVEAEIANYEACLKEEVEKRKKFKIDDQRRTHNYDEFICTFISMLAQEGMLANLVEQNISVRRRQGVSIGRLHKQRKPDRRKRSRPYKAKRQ
HEK293 NFkB inh: inhibitors of PMA/ionomycin-induced NF-kB reporter, primary screen, antigen receptor NF-kB inhibitor project, cell-based, HEK-293 luciferase reporter, luminescence. inhibition, % at 3 µM. actives 0.21% (n = 62,000). HEK-293 NF-kB luciferase reporter. AID 465, 2006;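 active = inhibition above the mean of all tested compounds plus 3 SD, cut at about 40% in these data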
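System – HEK-293 cells with stable firefly luciferase reporter driven by four HIV NF-kB elements · Doses – one dose, 3 µM · Schedule – 1 h compound pre-incubation, 16 h PMA/ionomycin at 37 °C · Technique – luminescence from luciferase substrate reagent · Measure – percent inhibition normalized per plate to DMSO and reference-inhibitor controls · Replicates – tested once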
hDAT+cocaine: changed hDAT dopamine uptake under cocaine IC80, either direction, primary screen, cocaine antagonist project, cell-based, LLC-PK1 hDAT, [14C]-dopamine uptake, MLSMR; Sodium-dependent dopamine transporter (Homo sapiens), Q01959; LLC-PK1 hDAT cells, [14C]-dopamine uptake with cocaine IC80; actives deviate in either direction; B-score at 10 µM; actives 1.3% (n = 110,000);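 active = Z score or B-score, a plate-position-corrected score, falls beyond the plate's 99.7% confidence bounds, in either direction; inactive = both scores lie inside the 99.7% bounds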
M1 ag: M1 muscarinic receptor agonists, primary screen, CHO-M1 cells, Fluo-4 calcium, agonist mode; B-score at 10 µM; actives 3% (n = 64,000); AID 626, 2007; Fluo-4 calcium fluorescence; stronger effect = higher value; Muscarinic acetylcholine receptor M1;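 active = fluorescence rise, raw or as B-score row- and column-corrected plate score, outside the 99.7% band of its plate's samples, either direction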
M1 antag confirm: rat M1 muscarinic receptor antagonists, confirmation, CHO cells, Fluo-4 calcium, duplicate. shares compounds with M1 antag. ACh EC80 antagonism; stronger effect = lower value. calcium response (max-min fluorescence) at 10 µM. actives 43% (n = 1,700). AID 677, 2007;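 active = calcium response below the same-plate mean of wells given acetylcholine alone at its 80%-effect dose, minus 3 SD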
mGluR4 antag: human mGluR4 response to M1 antagonist hits, M1 allosteric modulator project, cell-based, antagonist mode, secondary assay 1. shares compounds with M1 antag. CHO-mGluR4 calcium flux, Fluo-4 fluorescence, glutamate EC80; stronger effect = lower value. fluorescence response (max-min) at 10 µM. actives 0.9% (n = 1,700). AID 678, 2007;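 active = fluorescence response below the plate's average for near-maximal glutamate wells, less 3 SD of those wells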;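 also: raw unnormalized fluorescence span taken in the window right after glutamate addition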
A number is an active result; – = inactive; · = no result shown. Most compounds without a hit are left out; they make up all but 7.2% or so of the library.

SMILES	D1 allo mod	M1 antag	BAP1 block	HEK293 NFkB inh	hDAT+cocaine	M1 ag	M1 antag confirm	mGluR4 antag
Cc1ccc(Oc2ccccc2[N+](=O)[O-])cc1	·	·	–	·	·	·	·	·
CCn1c(-c2ccc(N)cc2)nc2ccccc21	–	–	–	–	–	–	·	·
CCn1c(CNc2ccccc2Cl)nnc1SCCN1CCCCC1	–	-4.42	–	–	–	–	271	–
CC(C)CCn1c(CO)nc2ccccc21	·	·	–	·	·	·	·	·
CCn1cc(C2=NC(C(C)C)CO2)c2ccccc21 (centres undefined)	–	-6.5	–	–	–	–	412	–
COc1ccc(Oc2coc3c(CN(C)C)c(O)ccc3c2=O)cc1	-4.34	-3.73	·	–	–	–	445	–
Cc1cc(OCC(=O)Nc2ccc(S(=O)(=O)N3CCN(C)CC3)cc2)cc(C)c1Cl	-6.46	-1.74	–	–	–	–	377	–
Cn1c(=O)oc2cc(S(=O)(=O)N3CCCC(C(=O)NC4CCCc5ccccc54)C3)ccc21 (centres undefined)	·	·	·	·	–	·	·	·
COc1ccc(-c2[nH]ncc2-c2cnn(-c3ccccc3)c2)c(O)c1	–	-3.27	·	·	–	–	–	–
COc1nc(OC)nc(N2CCC(C(=O)NCc3ccco3)CC2)n1	–	–	–	–	–	–	·	·
COc1ccc(-c2noc(CCCc3ccccc3)n2)cc1OC	–	–	–	–	–	–	·	·
Cc1nn(C(=O)c2cccs2)c(N)c1-c1ccccc1	–	–	–	–	–	–	·	·
COc1c(C)cc(Br)cc1C(=O)Nc1ccc(N2CCN(S(C)(=O)=O)CC2)cc1	·	-1.9	–	–	–	–	–	–
O=C(Nc1ccc(S(=O)(=O)N2CCCCCC2)cc1)C1CCCO1 (centres undefined)	–	-3.16	–	–	–	–	–	–
CCOC(=O)Nc1ccc2c(c1)N(C(=O)OCCN(C)C)c1ccccc1CC2	–	-3.31	–	–	–	–	294	–
CC1CCCCN1CCNC(=O)c1cc2c(-c3ccccc3F)nn(C)c2s1 (centres undefined)	-5.65	-5.46	–	–	–	–	374	–
CCn1cc(SCC(N)=O)c2ccccc21	·	–	–	–	–	–	·	·
COC(=O)c1[nH]c2ccccc2c1NC(=O)CN1CCC(C(N)=O)(N2CCCCC2)CC1	–	-2.55	–	–	–	–	–	–
COc1ccc(C2NC(=O)NC(C)=C2C(=O)OCCc2ccccc2)cc1OC (centres undefined)	·	·	–	·	·	·	·	·
CCc1nc(N)c(C#N)c(-c2ccc(O)c(OC)c2)c1C	·	–	–	–	–	–	·	·
Cc1ccccc1CN1CCN(CC2CC3C=CC2C3)CC1 (centres undefined)	·	·	·	·	–	·	·	·
CCOC(=O)c1nnn(-c2nc(OC)nc(N3CCCCC3)n2)c1-c1ccccc1	·	·	·	·	–	·	·	·
Cc1ccc2nc3c(cc(C#N)c(=O)n3CCN3CCOCC3)c(=O)n2c1	–	·	·	–	·	·	·	·
COc1cc(C(=O)N2CCN(C(=O)C3CC3)CC2)cc(OC)c1OC	–	-3.09	–	–	–	–	543	–
N#Cc1c(NCc2ccccc2)ccnc1NCc1cccnc1	–	-4.26	–	–	–	–	441	–
SMILES	D1 allo mod	M1 antag	BAP1 block	HEK293 NFkB inh	hDAT+cocaine	M1 ag	M1 antag confirm	mGluR4 antag
Clc1cccc(-c2nnc(-c3ccccc3)o2)c1	·	-1.7	–	–	–	–	–	–
Cc1ccc(C2C(C(=O)c3cc4ccccc4o3)=C(O)C(=O)N2CCN2CCOCC2)o1 (centres undefined)	–	-6.8	–	–	–	–	–	–
COC(=O)C1CCN(C(=O)COc2cc3sc(C)nc3c3sccc23)CC1	–	–	–	–	–	–	·	·
COc1cc(OC)cc(C(=O)NCc2n[nH]c(=S)n2-c2ccc(Br)cc2)c1	·	·	–	·	·	·	·	·
COc1ccc(CCNC(=O)CSC2=Nc3ccccc3C3=NC(C(C)C)C(=O)N23)cc1OC (centres undefined)	–	-3.47	–	–	·	–	–	–
CC1CCCCN1CCNC(=O)C1CC(=O)N(c2ccc(F)c(Cl)c2)C1 (centres undefined)	–	-1.6	–	–	–	–	–	–
CN1/C(=C\C(=O)c2ccco2)c2ccccc2CC1(C)C	–	-2.92	–	–	–	–	–	–
COc1ccccc1-c1nnc(SCC(=O)N2CCOCC2)o1	–	–	–	–	–	–	·	·
COCCn1c(SCC(=O)Nc2ncc(C)s2)nc2sc3c(c2c1=O)CCC3	–	–	–	–	–	–	·	·
COc1cccc(-n2ccnc2SCC(=O)NCc2ccccc2)c1	–	-2.67	–	–	–	–	–	–
Cn1c(COc2ccc3ccccc3c2)nnc1SCC(N)=O	–	-0.158	–	–	–	–	–	–
O=C(CN1CCN(c2ccccn2)CC1)N1c2ccccc2Sc2ccc(C(F)(F)F)cc21	–	-4	–	–	–	–	450	–
Cc1ccc(OCCSc2nc3ccccc3n2CCO)c(C(C)C)c1	·	·	–	·	·	·	·	·
O=C(NCCCO)NC12CC3CC(CC(C3)C1)C2	·	·	·	·	–	·	·	·
CCOC(=O)c1cnn(-c2ncnc3sc4c(c23)CCC4)c1N	–	-2.7	–	–	–	–	–	–
Cc1ccc(OCCCC(=O)Nc2ccc(N3CCOCC3)cc2)c(C)c1	–	-2.26	–	–	–	–	–	–
CCc1nnc(SCC(=O)N2CCCc3ccccc32)nc1CC	–	-3.34	–	–	–	–	–	–
COC(=O)c1ccccc1NC(=O)c1cc(-c2cccs2)on1	–	-2.59	–	–	–	–	–	–
COc1ccc(CCN2C(=O)C3C4C=CC(C3C2=O)C2C(=O)N(CCc3ccc(OC)c(OC)c3)C(=O)C42)cc1OC (centres undefined)	·	·	·	·	–	·	·	·
Cc1cc(C)cc(OCC(=O)Nc2ccc(N3CCCC3)cc2)c1	–	-7.62	–	–	–	–	155	–
O=C(NC1CCCCC1)c1noc2c1CCCCC2	–	-1.9	–	–	–	–	–	–

High-throughput results (PubChem)
